Experiment [1] deals with T1, Polyunsaturated fatty acid 5-lipoxygenase (Homo sapiens, UniProt P09917).
T1 sequence (P09917 whole entry): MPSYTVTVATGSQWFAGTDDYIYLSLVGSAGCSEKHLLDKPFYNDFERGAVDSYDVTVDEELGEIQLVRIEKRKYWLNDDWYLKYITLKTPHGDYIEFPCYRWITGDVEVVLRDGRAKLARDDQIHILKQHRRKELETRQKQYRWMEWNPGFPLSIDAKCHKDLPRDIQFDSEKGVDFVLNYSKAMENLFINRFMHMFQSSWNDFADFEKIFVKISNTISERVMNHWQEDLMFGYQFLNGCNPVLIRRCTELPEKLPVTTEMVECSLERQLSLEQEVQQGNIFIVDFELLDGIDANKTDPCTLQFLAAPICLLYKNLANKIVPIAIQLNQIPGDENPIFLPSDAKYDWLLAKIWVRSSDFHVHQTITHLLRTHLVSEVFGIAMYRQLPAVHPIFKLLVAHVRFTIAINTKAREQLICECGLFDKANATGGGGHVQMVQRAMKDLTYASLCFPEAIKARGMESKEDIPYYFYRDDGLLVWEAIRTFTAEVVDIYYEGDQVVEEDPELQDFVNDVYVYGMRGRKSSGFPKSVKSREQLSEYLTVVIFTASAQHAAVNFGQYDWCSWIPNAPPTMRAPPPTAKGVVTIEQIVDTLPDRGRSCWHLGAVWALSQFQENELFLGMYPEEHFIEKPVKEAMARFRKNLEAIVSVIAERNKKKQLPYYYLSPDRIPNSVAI
In words: Inhibition of 5-lipoxygenase from human whole blood. Format: tissue-based. In a few lines: (§1)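 Eicosanoid generation measured to assess 5-LO inhibition. IC50 from iterative four-parameter curve fit. Data reported as mean ± SE with the number of determinations; where only two runs were made, both values are given.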

Experiment [2] deals with T2, Polyunsaturated fatty acid 5-lipoxygenase (Mus musculus, UniProt P48999).
T2 sequence (P48999 whole entry): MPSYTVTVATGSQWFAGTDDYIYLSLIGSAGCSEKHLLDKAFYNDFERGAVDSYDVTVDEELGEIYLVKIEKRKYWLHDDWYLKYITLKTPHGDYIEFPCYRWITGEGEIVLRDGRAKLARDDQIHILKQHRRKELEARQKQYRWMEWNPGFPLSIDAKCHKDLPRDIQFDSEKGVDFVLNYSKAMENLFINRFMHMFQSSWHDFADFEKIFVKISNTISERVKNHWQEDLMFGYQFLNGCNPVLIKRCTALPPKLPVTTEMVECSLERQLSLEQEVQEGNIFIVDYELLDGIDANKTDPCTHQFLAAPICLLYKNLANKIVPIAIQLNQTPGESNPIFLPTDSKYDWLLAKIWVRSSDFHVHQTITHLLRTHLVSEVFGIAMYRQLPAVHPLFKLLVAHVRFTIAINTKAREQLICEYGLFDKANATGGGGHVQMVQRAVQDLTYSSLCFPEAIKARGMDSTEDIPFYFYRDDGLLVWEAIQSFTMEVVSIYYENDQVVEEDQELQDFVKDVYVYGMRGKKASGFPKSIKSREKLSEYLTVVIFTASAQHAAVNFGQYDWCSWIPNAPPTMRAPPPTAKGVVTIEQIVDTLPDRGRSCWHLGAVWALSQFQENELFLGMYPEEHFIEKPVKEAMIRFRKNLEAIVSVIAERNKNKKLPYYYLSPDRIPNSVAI
In words: Inhibition of 5-lipoxygenase from mouse macrophage. In a few lines:
(§2)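 Plasma-free cultures of murine peritoneal macrophages. Inhibition of LTC4 synthesis (5-LO product) measured, with PGE2 also monitored. IC50 from iterative four-parameter curve fit. Data reported as mean ± SE with the number of determinations; where only two runs were made, both values are given.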

Experiment [3] addresses T1, Polyunsaturated fatty acid 5-lipoxygenase. Put plainly: Inhibitory concentration against 5-lipoxygenase from human whole blood. Format: tissue-based. The essentials:
as §1

The target of experiment [4] is T2, Polyunsaturated fatty acid 5-lipoxygenase. Put plainly: Inhibitory concentration against 5-lipoxygenase from mouse macrophage. The essentials:
as §2

The IC50 is the point on the concentration scale where inhibition reaches its midpoint. The low end stands for inhibition by little substance, the high end for a need for much substance. Regarding `COC1(c2cc(F)cc(OCc3ccc4c(ccc(=O)n4C)c3)c2)CCOCC1` [ZD-2138], the midpoint of inhibition in experiment [1], the IC50, lay at 27 nM.
Take `CC[C@@](COC)(OC)c1cc(F)cc(OCc2ccc3c(ccc(=O)n3C)c2)c1`: the values for the IC50 in experiment [2] and in experiment [3] were 48 nM and 520 nM, respectively.
Consider `COC1(c2nccs2)CCc2ccc(OCc3ccc4ccccc4c3)cc21` (single isomer, unassigned; (-)), for which the IC50 in experiment [4] was found to be 1250 nM.
`CC[C@](COC)(OC)c1cc(F)cc(OCc2ccc3c(ccc(=O)n3C)c2)c1` had an IC50 in experiment [2] of 45 nM.

(Values after ChEMBL document CHEMBL1127840, “Conformational analysis of 5-lipoxygenase inhibitors: role of the substituents in chiral recognition and on the active conformations of the (methoxyalkyl)thiazole and methoxytetrahydropyran series” (J Med Chem, 1994).)
